These results are taken from ChEMBL document CHEMBL4346713, “Design, synthesis and docking studies of benzimidazole derivatives as potential EGFR inhibitors” (2019).

Assay [1] relates to MCF7. The experiment in a line: Antiproliferation activity against human MCF7 cells assessed as inhibition of cell proliferation at 1 uM by MTT assay relative to control. It is filed as functional. The method, boiled down:
(§1)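 Cells grown at 37°C in high-glucose DMEM with 10% FBS, 2 mM L-glutamine and 1% penicillin–streptomycin. Compounds, dissolved in DMSO, were added at 80% confluency, with DMSO-only and untreated wells as controls. MTT in PBS was then added for 2 h at 37°C. Formazan was dissolved in DMSO and read at 550 nm, with viability expressed relative to control cells set as 100%.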
In general terms: Formazan colour is commonly taken as a measure of viable cells.

Assay [2] relates to MCF7. The experiment in a line: Antiproliferation activity against human MCF7 cells assessed as inhibition of cell proliferation at 10 uM by MTT assay relative to control. It is filed as functional. The method, boiled down: as §1

Calls of active or inactive are those of the source. No cut-off for these calls is given here.

Regarding `C#Cc1cccc(Nc2ncnc3cc(OCCOC)c(OCCOC)cc23)c1` [ERLOTINIB], in the assay with MCF7 [1], the inhibition at 1 µM was 60%. Take `S=c1[nH]nc(Cn2c(-c3ccc(OCc4ccccc4)c(OCc4ccccc4)c3)nc3ccccc32)n1CCN1CCOCC1`: the inhibition entry with MCF7 [2] is “inactive”.

Broadly, the inhibition is the change of the read-out against control, counted positive when it falls.
